Results as given in ChEMBL document CHEMBL2010692, “Inhibitory effect of novel S,N-bisphosphonates on some carcinoma cell lines, osteoarthritis, and chronic inflammation” (Eur J Med Chem, 2012).

Assays:
Mus musculus [1] = assay: Antiinflammatory activity in methylated bovine serum albumin sensitized delayed-type hypersensitivity granuloma mouse model assessed as reduction of granuloma wet weight at 50 mg/kg, sc qd for 9 days; type: functional; settings: 216 h, route subcutaneous
Method in brief: (§1)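 Groups of 10 female mice (25 g) were sensitized sc over the inguinal lymph node with mBSA emulsion in saline, Freund's incomplete adjuvant and dextran. Three weeks later, two 6-mm hydroxyapatite discs soaked in mBSA (30 mg/mL saline) were implanted sc in the dorsum. Compounds at pH 7.4 were given sc into the scruff at 0.1 mL/10 g, daily from implantation to day 9. Granuloma wet and dry weights were recorded as % inhibition.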

Mus musculus [2] = assay: Antiinflammatory activity in methylated bovine serum albumin sensitized delayed-type hypersensitivity granuloma mouse model assessed as reduction of granuloma dry weight at 50 mg/kg, sc qd for 9 days; type: functional; settings: 216 h, route subcutaneous; method in brief: as §1
Mus musculus [3] = assay: Antiinflammatory activity in methylated bovine serum albumin sensitized delayed-type hypersensitivity granuloma mouse model assessed as reduction of granuloma dry weight at 100 mg/kg, sc qd for 9 days; type: functional; settings: 216 h, route subcutaneous; method in brief: as §1
Rattus norvegicus [4] = assay: Antiarthritic activity in complete Freund's adjuvant-induced rat arthritis model assessed as reduction of paw volume in injected paw at 50 mg/kg, sc qd for 28 days; type: functional; settings: 672 h, route subcutaneous
Method in brief: (§2)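 Rat adjuvant-induced polyarthritis. Compounds were dissolved or suspended in sterile saline, sonicated as needed, brought to pH 7.0 with NaOH, and kept as frozen aliquots, fresh each dosing day. Dosing was sc once daily for 28 days, by body weight. The arthritic control group got vehicle sc. Injected and noninjected hindpaw volumes were measured on day 28 by mercury displacement plethysmography and expressed as % inhibition.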

Mus musculus [5] = assay: Antiinflammatory activity in methylated bovine serum albumin sensitized delayed-type hypersensitivity granuloma mouse model assessed as reduction of granuloma wet weight at 100 mg/kg, sc qd for 9 days; type: functional; settings: 216 h, route subcutaneous; method in brief: as §1
Rattus norvegicus [6] = assay: Antiarthritic activity in complete Freund's adjuvant-induced rat arthritis model assessed as reduction of paw volume in non-injected paw at 50 mg/kg, sc qd for 28 days; type: functional; settings: 672 h, route subcutaneous; method in brief: as §2
Rattus norvegicus [7] = assay: Antiarthritic activity in complete Freund's adjuvant-induced rat arthritis model assessed as reduction of paw volume in injected paw at 100 mg/kg, sc qd for 28 days; type: functional; settings: 672 h, route subcutaneous; method in brief: as §2
Rattus norvegicus [8] = assay: Antiarthritic activity in complete Freund's adjuvant-induced rat arthritis model assessed as reduction of paw volume in non-injected paw at 100 mg/kg, sc qd for 28 days; type: functional; settings: 672 h, route subcutaneous; method in brief: as §2
HepG2 = assay: Cytotoxicity against human HepG2 cells after 48 hrs by SRB assay; type: functional, cell-based; settings: HepG2, 48 h
Method in brief: (§3)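 Cells were seeded at 10^4 per well and allowed to attach for 24 h. They were then exposed to four compound concentrations (5, 12.5, 25, 50), each in triplicate wells, for 48 h at 37 °C in 5% CO2. Cells were fixed and stained with sulforhodamine B, washed with acetic acid, and bound dye was recovered in Tris-EDTA pH 7.4 and read on a plate reader. IC50 was taken from survival curves using the triplicate means.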

HCT-116 = assay: Cytotoxicity against human HCT116 cells after 48 hrs by SRB assay; type: functional, cell-based; settings: HCT-116, 48 h; method in brief: as §3
Mus musculus [9] = assay: Antiinflammatory activity in methylated bovine serum albumin sensitized delayed-type hypersensitivity granuloma mouse model assessed as reduction of granuloma wet weight at 25 mg/kg, sc qd for 9 days; type: functional; settings: 216 h, route subcutaneous; method in brief: as §1
Mus musculus [10] = assay: Antiinflammatory activity in methylated bovine serum albumin sensitized delayed-type hypersensitivity granuloma mouse model assessed as reduction of granuloma dry weight at 25 mg/kg, sc qd for 9 days; type: functional; settings: 216 h, route subcutaneous; method in brief: as §1
Rattus norvegicus [11] = assay: Antiarthritic activity in complete Freund's adjuvant-induced rat arthritis model assessed as reduction of paw volume in non-injected paw at 30 mg/kg, sc qd for 28 days; type: functional; settings: 672 h, route subcutaneous; method in brief: as §2
Rattus norvegicus [12] = assay: Antiarthritic activity in complete Freund's adjuvant-induced rat arthritis model assessed as reduction of paw volume in injected paw at 20 mg/kg, sc qd for 28 days; type: functional; settings: 672 h, route subcutaneous; method in brief: as §2
Rattus norvegicus [13] = assay: Antiarthritic activity in complete Freund's adjuvant-induced rat arthritis model assessed as reduction of paw volume in non-injected paw at 10 mg/kg, sc qd for 28 days; type: functional; settings: 672 h, route subcutaneous; method in brief: as §2
Rattus norvegicus [14] = assay: Antiarthritic activity in complete Freund's adjuvant-induced rat arthritis model assessed as reduction of paw volume in injected paw at 10 mg/kg, sc qd for 28 days; type: functional; settings: 672 h, route subcutaneous; method in brief: as §2
Mus musculus [15] = assay: Antiinflammatory activity in methylated bovine serum albumin sensitized delayed-type hypersensitivity granuloma mouse model assessed as reduction of granuloma wet weight at 60 mg/kg, sc qd for 9 days; type: functional; settings: 216 h, route subcutaneous; method in brief: as §1
Rattus norvegicus [16] = assay: Antiarthritic activity in complete Freund's adjuvant-induced rat arthritis model assessed as reduction of paw volume in injected paw at 30 mg/kg, sc qd for 28 days; type: functional; settings: 672 h, route subcutaneous; method in brief: as §2
Mus musculus [17] = assay: Antiinflammatory activity in methylated bovine serum albumin sensitized delayed-type hypersensitivity granuloma mouse model assessed as reduction of granuloma dry weight at 60 mg/kg, sc qd for 9 days; type: functional; settings: 216 h, route subcutaneous; method in brief: as §1
Rattus norvegicus [18] = assay: Antiarthritic activity in complete Freund's adjuvant-induced rat arthritis model assessed as reduction of paw volume in non-injected paw at 20 mg/kg, sc qd for 28 days; type: functional; settings: 672 h, route subcutaneous; method in brief: as §2
Mus musculus [19] = assay: Toxicity in albino mouse assessed as mortality at 500 to 1000 mg/kg, […] after 24 hrs; type: organism-based; parameters: dose 500-1000 mg/kg; settings: in vivo
Method in brief: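 Albino mice (20-25 g) were split into 6 groups of 8. Compounds were given at 500, 750 and 1000 mg/kg; controls received buffer only. Toxic symptoms, mortality and postmortem findings were recorded 24 h after administration. LD50 was calculated by the Dm − Σ(z×d)/n formula.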

Mus musculus [20] = assay: Toxicity in albino mouse assessed as toxic symptoms at 500 to 1000 mg/kg, ip after 24 hrs; settings: in vivo

| SMILES | inhibition in vivo at 50 mg/kg (Mus musculus [1]) [%] | inhibition in vivo at 50 mg/kg (Mus musculus [2]) [%] | inhibition in vivo at 100 mg/kg (Mus musculus [3]) [%] | inhibition in vivo at 50 mg/kg (Rattus norvegicus [4]) [%] | inhibition in vivo at 100 mg/kg (Mus musculus [5]) [%] | inhibition in vivo at 50 mg/kg (Rattus norvegicus [6]) [%] | inhibition in vivo at 100 mg/kg (Rattus norvegicus [7]) [%] | inhibition in vivo at 100 mg/kg (Rattus norvegicus [8]) [%] | inhibition in vivo at 25 mg/kg (Mus musculus [9]) [%] | inhibition in vivo at 25 mg/kg (Mus musculus [10]) [%] | inhibition in vivo at 30 mg/kg (Rattus norvegicus [11]) [%] | inhibition in vivo at 20 mg/kg (Rattus norvegicus [12]) [%] | inhibition in vivo at 10 mg/kg (Rattus norvegicus [13]) [%] | inhibition in vivo at 10 mg/kg (Rattus norvegicus [14]) [%] | inhibition in vivo at 60 mg/kg (Mus musculus [15]) [%] | inhibition in vivo at 30 mg/kg (Rattus norvegicus [16]) [%] | inhibition in vivo at 60 mg/kg (Mus musculus [17]) [%] | inhibition in vivo at 20 mg/kg (Rattus norvegicus [18]) [%] | also measured |
| --- | --- | --- | --- | --- | --- | --- | --- | --- | --- | --- | --- | --- | --- | --- | --- | --- | --- | --- | --- |
| O=P(O)(O)C1(P(=O)(O)O)C(=S)c2ccccc2N=C1C1CCCCC1 | 19 | 28 | 36 | < 5 | 24 | 8 | 16 | 14 | – | – | – | – | – | – | – | – | – | – | – |
| COc1cccc2c1C(=O)c1c(O)c3c(c(O)c1C2=O)C[C@@](O)(C(=O)CO)C[C@@H]3O[C@H]1C[C@H](N)[C@H](O)[C@H](C)O1 [DOXORUBICIN] | – | – | – | – | – | – | – | – | – | – | – | – | – | – | – | – | – | – | IC50 (HepG2): 5.7 µM; IC50 (HCT-116): 6.86 µM |
| CN1c2ccccc2C(=S)C1(P(=O)(O)O)P(=O)(O)O | 15 | 16 | 32 | < 5 | 25 | 18 | 13 | 27 | – | – | – | – | – | – | – | – | – | – | – |
| CC1=Nc2ccc(Br)cc2C(=S)C1(P(=O)(O)O)P(=O)(O)O | < 10 | 18 | 25 | < 5 | 13 | 12 | 21 | 18 | – | – | – | – | – | – | – | – | – | – | – |
| CCOP1(=O)Nc2ccccc2C(S)=C1P(=O)(OCC)OCC (stereo not given) | – | – | 50 | 25 | 51 | 75 | – | – | 33 | 38 | 68 | 10 | 66 | < 5 | 44 | 14 | 42 | 56 | – |
| CCOP(=O)(OCC)C1(P(=O)(OCC)OCC)N=C(c2ccc(N(CC)CC)cc2)c2ccccc2C1=S | – | – | 44 | 24 | 34 | 65 | – | – | 22 | 32 | 52 | 20 | 44 | < 5 | 31 | 16 | 40 | 56 | Activity (Mus musculus [19]): Non-toxic; Activity (Mus musculus [20]): Non-toxic |
| CCOP(=O)(OCC)C1(P(=O)(OCC)OCC)C(=S)c2ccccc2N=C1C | – | – | 44 | 20 | 40 | 66 | – | – | 20 | 24 | 72 | 23 | 38 | < 5 | 30 | 18 | 37 | 61 | – |
